Test results as given in ChEMBL document CHEMBL4052597, “Symmetrically Substituted Xanthone Amphiphiles Combat Gram-Positive Bacterial Resistance with Enhanced Membrane Selectivity” (J Med Chem, 2017).
In brackets after ≈: the same amount, converted by molar mass. Activity calls are given as the source filed them. No cut-off for these calls is given here.

Key:
Staphylococcus aureus [1] = test: Antibacterial activity against Staphylococcus aureus ATCC 700699 infected in C57BL6 mouse cornea assessed as decrease in number of viable bacteria at 0.5% administered topically at 2 hrs interval for 4 times starting on day 1 post infection measured post last dose relative to control; type: functional, Mu50
Staphylococcus aureus [2] = test: Antibacterial activity against methicillin-sensitive Staphylococcus aureus DM4400R after 24 hrs by two fold dilution assay; type: functional
How it was run: (§1)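 CLSI broth macrodilution in cation-adjusted Mueller-Hinton broth. Compounds were dissolved in DMF and diluted in PBS to a 1000 µg/mL stock, then serially 2-fold diluted in CA-MHB. The inoculum came from colonies on 18-20 h TSA plates (direct colony suspension), adjusted to ~5×10^5 CFU/mL. Incubation was 24 h at 35 °C. MIC is the lowest concentration with no visible growth versus control. Biological replicates.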

Enterococcus hirae = test: Antibacterial activity against Enterococcus hirae ATCC 9790 after 24 hrs by two fold dilution assay; type: functional; conditions: ATCC 9790, 24 h
How it was run: (§2)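 Broth macro-dilution per CLSI in cation-adjusted Mueller-Hinton broth; compounds dissolved in DMF, diluted in PBS to 1000 µg/mL stock, then serial 2-fold dilutions in CA-MHB in tubes. Inoculum from 18-20 h TSA colonies (direct colony suspension), adjusted to about 5× 10^5 CFU/mL. MIC read after 24 h at 35 °C as lowest concentration with no visible growth; biological replicates.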

Staphylococcus aureus [3] = test: Antibacterial activity against methicillin-resistant Staphylococcus aureus DB68004 after 24 hrs by two fold dilution assay; type: functional; conditions: DB68004, 24 h; how it was run: as §1
[4] = Solubility of the compound in water; type: physicochemical; conditions: buffer
Staphylococcus aureus [5] = test: Bactericidal activity against methicillin-resistant Staphylococcus aureus DM21455 assessed as log reduction in bacterial load at 4 times MIC after 10 mins by time kill assay; type: functional
How it was run: (§3)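 MRSA DM21455 was taken from colonies on 18-22 h TSA plates and diluted to 10^5~10^6 CFU/mL in PBS. Cells were exposed to 0.5×, 1×, 2× and 4× MIC at 35 °C, with a PBS control. Samples were taken at 10 min, 30 min, 1, 2, 4 and 8 h, 10-fold diluted in PBS and plated on MHA. Colonies were counted after 24-48 h at 35 °C. Replicated.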

Staphylococcus aureus [6] = test: Antibacterial activity against methicillin-sensitive Staphylococcus aureus DM4299 after 24 hrs by two fold dilution assay; type: functional; conditions: DM4299, 24 h; how it was run: as §1
Staphylococcus aureus [7] = test: Antibacterial activity against methicillin-sensitive Staphylococcus aureus DM4583R after 24 hrs by two fold dilution assay; type: functional; how it was run: as §1
Staphylococcus aureus [8] = test: Bactericidal activity against methicillin-resistant Staphylococcus aureus DM21455 assessed as log reduction in bacterial load at 2 times MIC after 2 hrs by time kill assay; type: functional; how it was run: as §3
Lipid bilayer [9] = test: Induction of membrane damage in DOPC/cholesterol large unilamellar vesicles assessed as calcein leakage at compound to lipid ratio of 1:16 after 1 hr by fluorescence assay relative to control
How it was run: (§4)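 100 nm calcein-loaded LUVs made by film hydration; lipid content set by total phosphorus assay. DOPC/cholesterol (3:1, w/w) mimics mammalian and DOPE/DOPG (3:1, w/w) bacterial membranes. Compound in DMF added at lipid-to-compound ratio 16 (6.25 µM compound), final DMF limited to 0.5%. Fluorescence monitored at ex 490/em 520 nm for 1 hour; replicated.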

Staphylococcus aureus [10] = test: Antibacterial activity against methicillin-resistant Staphylococcus aureus ATCC BAA-38 after 24 hrs by two fold dilution assay; type: functional; conditions: ATCC BAA-38, 24 h; how it was run: as §1
Staphylococcus aureus [11] = test: Antibacterial activity against methicillin-sensitive Staphylococcus aureus ATCC 29213 after 24 hrs by two fold dilution assay; type: functional; conditions: ATCC 29213, 24 h; how it was run: as §1
Enterococcus faecium [12] = test: Antibacterial activity against vancomycin A-resistant Enterococcus faecium VRE 1008 after 24 hrs by two fold dilution assay; type: functional; conditions: VRE 1008, 24 h; how it was run: as §1
Bacillus cereus = test: Antibacterial activity against Bacillus cereus ATCC 11778 after 24 hrs by two fold dilution assay; type: functional; conditions: ATCC 11778, 24 h; how it was run: as §2
Staphylococcus aureus [13] = test: Antibacterial activity against methicillin-resistant Staphylococcus aureus ATCC 700699 after 24 hrs by two fold dilution assay; type: functional; conditions: Mu50, 24 h; how it was run: as §1
Staphylococcus aureus [14] = test: Antibacterial activity against methicillin-sensitive Staphylococcus aureus ATCC 6538 after 24 hrs by two fold dilution assay; type: functional; conditions: ATCC 6538, 24 h; how it was run: as §1
Staphylococcus aureus [15] = test: Antibacterial activity against Staphylococcus aureus DM 4001R after 24 hrs by two fold dilution assay; type: functional; how it was run: as §1
Enterococcus faecalis = test: Antibacterial activity against Enterococcus faecalis ATCC 29212 after 24 hrs by two fold dilution assay; type: functional; conditions: ATCC 29212, 24 h; how it was run: as §2
Lipid bilayer [16] = test: Induction of membrane damage in DOPE/DOPG large unilamellar vesicles assessed as calcein leakage at compound to lipid ratio of 1:16 after 1 hr by fluorescence assay relative to control; how it was run: as §4
[17] = Cytotoxicity against human corneal fibroblasts assessed as reduction in cell viability up to 250 uM after 4 hrs by CytoTox-ONE reagent-based LDH assay relative to control; conditions: corneal fibroblast
How it was run: (§5)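 Human corneal fibroblasts exposed to compound; cytotoxicity taken from LDH leakage, with cells treated with 1% triton X-100 as positive control. Measurements replicated.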

Staphylococcus aureus [18] = test: Disruption of membrane in Staphylococcus aureus isolate DM4001R assessed as increase in ATP leakage at 4 times MIC after 1 hr by ATP bioluminescent assay relative to control; type: functional
How it was run: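 S. aureus DM4001 grown to exponential phase, washed three times in 20 mM PBS (pH 7), resuspended to OD600 0.2. Compound added, suspensions held 1 hour at 37 °C, then centrifuged. Supernatant mixed with luciferase/luciferin enzyme mix; extracellular ATP quantified by luminescence. Replicated.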

Enterococcus faecium [19] = test: Antibacterial activity against vancomycin A-resistant Enterococcus faecium VRE 1007 after 24 hrs by two fold dilution assay; type: functional; conditions: VRE 1007, 24 h; how it was run: as §1
Staphylococcus aureus [20] = test: Disruption of cytoplasmic membrane in Staphylococcus aureus isolate DM4001R at 2 times MIC after 3000 secs by SYTOX green dye based fluorescence assay; type: functional
How it was run: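 Clinical S. aureus isolate DM4001R incubated with SYTOX Green plus compound; membrane permeabilization read as increased fluorescence intensity. Measurements replicated.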

Staphylococcus aureus [21] = test: Antibacterial activity against Staphylococcus aureus ATCC 29213 infected in C57BL6 mouse cornea assessed as decrease in number of viable bacteria at 0.5% administered topically at 2 hrs interval for 4 times starting on day 1 post infection measured post last dose relative to control; type: functional
Staphylococcus aureus [22] = test: Antibacterial activity against methicillin-resistant Staphylococcus aureus ATCC 43300 after 24 hrs by two fold dilution assay; type: functional; conditions: ATCC 43300, 24 h; how it was run: as §1
Staphylococcus aureus [23] = test: Antibacterial activity against methicillin-resistant Staphylococcus aureus DM 9808R after 24 hrs by two fold dilution assay; type: functional; how it was run: as §1
Staphylococcus aureus [24] = test: Antibacterial activity against Staphylococcus aureus ATCC 29213 at 0.5 times MIC after 17 serial passages; type: functional
How it was run: (§6)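 Serial-passage resistance selection in S. aureus ATCC29213. MIC was determined by CA-MHB broth macrodilution (2-fold dilutions, ~5×10^5 CFU/mL, 35 °C). Cells grown at 0.5× MIC were recovered and used to prepare the inoculum for the next MIC assay, with MIC change read after each 24 h/35 °C round. This was repeated for 17 passages, or 30 passages for one compound. Replicated.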

Staphylococcus aureus [25] = test: Antibacterial activity against methicillin-resistant Staphylococcus aureus DB57964 after 24 hrs by two fold dilution assay; type: functional; conditions: DB57964, 24 h; how it was run: as §1
Staphylococcus aureus [26] = test: Antibacterial activity against methicillin-resistant Staphylococcus aureus DM 21455 after 24 hrs by two fold dilution assay; type: functional; conditions: DM 21455, 24 h; how it was run: as §1
Staphylococcus aureus [27] = test: Antibacterial activity against methicillin-sensitive Staphylococcus aureus ATCC 29737 after 24 hrs by two fold dilution assay; type: functional; conditions: ATCC 29737, 24 h; how it was run: as §1
Staphylococcus aureus [28] = test: Antibacterial activity against methicillin-resistant Staphylococcus aureus DB6506 after 24 hrs by two fold dilution assay; type: functional; conditions: DB6506, 24 h; how it was run: as §1
Enterococcus faecium [29] = test: Antibacterial activity against vancomycin A-resistant Enterococcus faecium VRE 1006 after 24 hrs by two fold dilution assay; type: functional; conditions: VRE 1006, 24 h; how it was run: as §1
[30] = Cytotoxicity against human corneal fibroblasts assessed as reduction in cell viability at 100 uM after 4 hrs by CytoTox-ONE reagent-based LDH assay; conditions: corneal fibroblast; how it was run: as §5
Staphylococcus aureus [31] = test: Bactericidal activity against methicillin-resistant Staphylococcus aureus DM21455 assessed as log reduction in bacterial load at 2 times MIC after 30 mins by time kill assay; type: functional; how it was run: as §3
Staphylococcus aureus [32] = test: Antibacterial activity against Staphylococcus aureus ATCC 29213 at 0.5 times MIC after 30 serial passages; type: functional; how it was run: as §6

## COC(=O)[C@H](CCCNC(=N)N)NC(=O)COc1cc(OCC=C(C)C)cc2oc3cc(OCC=C(C)C)cc(OCC(=O)N[C@@H](CCCNC(=N)N)C(=O)OC)c3c(=O)c12
Staphylococcus aureus [1]
  Activity: 92.8%
Staphylococcus aureus [2]
  MIC: 0.78 µg/mL (≈ 0.914 µM)
Enterococcus hirae
  MIC: 6.25 µg/mL (≈ 7.33 µM)
Staphylococcus aureus [3]
  MIC: 3.13 µg/mL (≈ 3.67 µM)
[4]
  solubility: Soluble
Staphylococcus aureus [5]
  log(activity): 3
Staphylococcus aureus [6]
  MIC: 3.13 µg/mL (≈ 3.67 µM)
Staphylococcus aureus [7]
  MIC: 1.56 µg/mL (≈ 1.83 µM)
Staphylococcus aureus [8]
  log(activity): 3
Lipid bilayer [9]
  Activity: < 20%
Staphylococcus aureus [10]
  MIC: 3.13 µg/mL (≈ 3.67 µM)
Staphylococcus aureus [11]
  MIC: 3.13 µg/mL (≈ 3.67 µM)
Enterococcus faecium [12]
  MIC: 6.25 µg/mL (≈ 7.33 µM)
Bacillus cereus
  MIC: 3.13 µg/mL (≈ 3.67 µM)
Staphylococcus aureus [13]
  MIC: 3.13 µg/mL (≈ 3.67 µM)
Staphylococcus aureus [14]
  MIC: 0.78 µg/mL (≈ 0.914 µM)
Staphylococcus aureus [15]
  MIC: 0.78 µg/mL (≈ 0.914 µM)
Enterococcus faecalis
  MIC: 3.13 µg/mL (≈ 3.67 µM)
Lipid bilayer [16]
  Activity: 58.7%
[17]
  Activity: Non-Toxic
Staphylococcus aureus [18]
  Activity: 59.6%
Enterococcus faecium [19]
  MIC: 6.25 µg/mL (≈ 7.33 µM)
Staphylococcus aureus [20]
  Activity: Active
Staphylococcus aureus [21]
  Activity: 98.5%
Staphylococcus aureus [22]
  MIC: 1.56 µg/mL (≈ 1.83 µM)
Staphylococcus aureus [23]
  MIC: 0.78 µg/mL (≈ 0.914 µM)
Staphylococcus aureus [24]
  Activity: Active
Staphylococcus aureus [25]
  MIC: 1.56 µg/mL (≈ 1.83 µM)
Staphylococcus aureus [26]
  MIC: 1.56 µg/mL (≈ 1.83 µM)
Staphylococcus aureus [27]
  MIC: 0.78 µg/mL (≈ 0.914 µM)
Staphylococcus aureus [28]
  MIC: 1.56 µg/mL (≈ 1.83 µM)
Enterococcus faecium [29]
  MIC: 6.25 µg/mL (≈ 7.33 µM)

## COC(=O)[C@H](CCCNC(=N)N)NC(=O)[C@H](CCCNC(=N)N)NC(=O)COc1cc(OCC=C(C)C)cc2oc3cc(OCC=C(C)C)cc(OCC(=O)N[C@@H](CCCNC(=N)N)C(=O)N[C@@H](CCCNC(=N)N)C(=O)OC)c3c(=O)c12
Staphylococcus aureus [2]
  MIC: 3.13 µg/mL (≈ 2.69 µM)
Enterococcus hirae
  MIC: 6.25 µg/mL (≈ 5.36 µM)
Staphylococcus aureus [3]
  MIC: 1.56 µg/mL (≈ 1.34 µM)
[30]
  Activity: Non-Toxic
[4]
  solubility: Soluble
Staphylococcus aureus [5]
  log(activity): 3
Staphylococcus aureus [6]
  MIC: 1.56 µg/mL (≈ 1.34 µM)
Staphylococcus aureus [7]
  MIC: 3.13 µg/mL (≈ 2.69 µM)
Lipid bilayer [9]
  Activity: < 20%
Staphylococcus aureus [10]
  MIC: 3.13 µg/mL (≈ 2.69 µM)
Staphylococcus aureus [11]
  MIC: 3.13 µg/mL (≈ 2.69 µM)
Enterococcus faecium [12]
  MIC: 3.13 µg/mL (≈ 2.69 µM)
Bacillus cereus
  MIC: 3.13 µg/mL (≈ 2.69 µM)
Staphylococcus aureus [13]
  MIC: 1.56 µg/mL (≈ 1.34 µM)
Staphylococcus aureus [14]
  MIC: 1.56 µg/mL (≈ 1.34 µM)
Staphylococcus aureus [15]
  MIC: 1.56 µg/mL (≈ 1.34 µM)
Enterococcus faecalis
  MIC: 6.25 µg/mL (≈ 5.36 µM)
Lipid bilayer [16]
  Activity: 63.3%
[17]
  Activity: 27.4%
Staphylococcus aureus [18]
  Activity: 66.4%
Enterococcus faecium [19]
  MIC: 1.56 µg/mL (≈ 1.34 µM)
Staphylococcus aureus [20]
  Activity: Active
Staphylococcus aureus [31]
  log(activity): 3
Staphylococcus aureus [22]
  MIC: 1.56 µg/mL (≈ 1.34 µM)
Staphylococcus aureus [23]
  MIC: 3.13 µg/mL (≈ 2.69 µM)
Staphylococcus aureus [25]
  MIC: 1.56 µg/mL (≈ 1.34 µM)
Staphylococcus aureus [26]
  MIC: 3.13 µg/mL (≈ 2.69 µM)
Staphylococcus aureus [27]
  MIC: 1.56 µg/mL (≈ 1.34 µM)
Staphylococcus aureus [28]
  MIC: 1.56 µg/mL (≈ 1.34 µM)
Staphylococcus aureus [32]
  Activity: Active
Enterococcus faecium [29]
  MIC: 1.56 µg/mL (≈ 1.34 µM)
